Measured values pooled from the literature.
Lines come from different studies, so protocols differ.
Target: Tyrosine-protein kinase Lyn (LYN, Homo sapiens, UniProt P07948)

The remaining binding of `COc1cc(-c2cn(C3CCc4c(F)cccc4N(CC(F)(F)F)C3=O)nn2)ccc1-n1cnc(C)c1` (stereo not drawn) is reported as 100% (cell-free assay; competition with immobilised ligand; 1 µM).
`Cc1ccc(-n2nc(C(C)(C)C)cc2NC(=O)Nc2ccc(-n3c(N)c(C(N)=O)c4nc5ccccc5nc43)cc2)cc1` has a remaining binding of 0.85% (cell-free assay; competition with immobilised ligand; 1 µM).
With `Cc1cnc(Nc2ccc(C(=O)N3CCC(N4CCCC4)CC3)cc2)nc1-c1cc2ccccc2s1` the remaining binding was 78% (binding; competition with immobilised ligand; 1 µM).
The remaining binding of `N[C@@H]1CCN(c2nccc(-c3cnn4ncccc34)n2)C1` is reported as 100% (binding; 1 µM).
`CNC(=O)Nc1ccc2c(c1)[C@@]1(CC2)OC(=O)N(CC(=O)N(Cc2ccc(F)cc2)[C@@H](C)C(F)(F)F)C1=O` gave a remaining binding of 100% (cell-free assay; competition with immobilised ligand; 1 µM).
`COc1ncc2cc3ccccc3nc2c1C#N` gave a remaining binding of 94% (cell-free assay; competition with immobilised ligand; 5 µM).
The remaining binding of `CSc1cccnc1N1CCN(Cc2nc3ccccc3[nH]2)CC1` is reported as 95% (cell-free assay; competition with immobilised ligand; 1 µM).
For `Nc1ncc2c(n1)-c1c([nH]c3ccc(C#CC4CC4)cc13)CCCC2`, the remaining binding was 93% (binding; competition with immobilised ligand; 1 µM).
`Nc1cnc(N2CCc3cc(S(=O)(=O)Nc4c(F)cc(Cl)cc4F)cc(N4CCCC4=O)c32)nc1` gave a remaining binding of 88% (cell-free assay; competition with immobilised ligand; 1 µM).
`COc1cnc(Nc2cccc(S(N)(=O)=O)c2)nc1N1CCN(c2ccccc2)C(=O)C1` gave a remaining binding of 100% (binding; competition with immobilised ligand; 1 µM).
`CN(C)c1ncc(F)c(-c2cnn3ncccc23)n1` gave a remaining binding of 100% (binding; 1 µM).
`O=C(Nc1cnc(Oc2ccc(F)cc2)nc1)N1CCc2ncccc2[C@@H]1c1ccc(F)cc1` gave a remaining binding of 82% (cell-free assay; competition with immobilised ligand; 1 µM).
`C=CC(=O)N1CCC(C(=O)NCC(=O)N2CCN(c3nc(-c4cnc(N)nc4C(F)F)nc(N4CCOCC4)n3)CC2)CC1` has a remaining binding of 100% (binding; competition with immobilised ligand; 1 µM).
`FC(F)(F)Oc1cccc(-c2cnc3ccc(-c4ccncc4)nn23)c1` gave a remaining binding of 93% (cell-free assay; competition with immobilised ligand; 5 µM).
`C[C@@H]1CCN(c2nccc(-c3cnn4ncccc34)n2)C1` has a remaining binding of 93% (binding; 1 µM).
The remaining binding of `O=C(c1ccc(Nc2nccc(-c3cc4ccccc4s3)n2)cc1)N1CCC(N2CCCC2)CC1` is reported as 97% (binding; competition with immobilised ligand; 1 µM).
`CN(C)c1nccc(-c2cnn3ncccc23)n1` has a remaining binding of 83% (binding; 1 µM).
With `CN(C)C(=O)Cn1cc(-c2nc([C@@](C)(c3ccc(-c4cnc(N)nc4)cc3)C3CC3)no2)cn1` the remaining binding was 87% (cell-free assay; competition with immobilised ligand; 1 µM).
The remaining binding of `CN(C)c1nccc(-c2cnc3ncccn23)n1` is reported as 100% (binding; 1 µM).
`O=C(c1ccc(Nc2ncc(Cl)c(-c3ccc(Cl)s3)n2)cc1)N1CCC(N2CCCC2)CC1` gave a remaining binding of 87% (binding; competition with immobilised ligand; 1 µM).
`CN(CCCC(F)(F)F)c1nccc(-c2cnn3ncccc23)n1` has a remaining binding of 86% (binding; 1 µM).
`O=C(NCc1ncc(C(F)(F)F)cc1Cl)c1ccc2c(c1)C1(CCS(=O)(=O)CC1)[C@H](C1CC1)N2S(=O)(=O)c1ccc(F)cc1` gave a remaining binding of 100% (cell-free assay; competition with immobilised ligand; 1 µM).
With `Cc1cnn2ncc(-c3ccnc(N(C)C)n3)c2c1` the remaining binding was 92% (binding; 1 µM).
`O=C(Nc1c[nH]nc1C(=O)NC1CCNCC1)c1cc(F)cc(F)c1` has a remaining binding of 100% (binding; competition with immobilised ligand; 1 µM).
